# Source: PubChem (Sanford-Burnham Center for Chemical Genomics)
# APJ ag = APJ receptor agonism. 330,000 compounds, 0.11% hits. AID 2520. activation, % at 20 µM. CHO-K1 APJ PathHunter beta-arrestin, luminescence; 0% DMSO wells, 100% apelin;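 active = activation more than six SD over the plate average, tested at 20 µM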;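 also: 0% = DMSO alone and 100% = apelin-13 at 10 nM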
#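 Assay system – PathHunter CHO-K1 APJ (AGTRL-1) beta-arrestin reporter cells · Compound – one dose, 20 µM compound, 1% DMSO · Timing – compound 90 min 25 °C, reagent 1 h · Measured by – luminescence from split beta-galactosidase complementation, Galacton Star/Emerald II substrate · Measure – beta-arrestin recruitment to APJ as agonist activity, luminescent signal · Benchmarks – DMSO vs Apelin-13 10 nM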
# H9c2 TAG inh = reduces triacylglycerol accumulation in H9c2 cells; inhibition, % at 12.5 µM; AID 651582; Nile Red lipid (TAG) fluorescence; cells loaded with 200 µM oleic acid; 230,000 compounds, 0.66% hits;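 active = pattern-corrected inhibition of lipid staining of at least 50% with the nuclear-stain viability signal not falling by more than 50%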;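 also: 0% = DMSO wells and 100% = triacsin C control wells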
# CXCR6 block = CXCR6 (human) receptor inhibition | O00574 | CHO-K1 PathHunter CXCR6 beta-arrestin, luminescence | inhibition, % at 20 µM | 360,000 compounds, 0.36% hits | AID 602244; in the data active = inhibition above about 34%, passing the limit was not always enough;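 also: antagonist mode with CXCL16 agonist at 10 nM final; 0% = 10 nM CXCL16 with DMSO and 100% = unstimulated wells without agonist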
# EBI2 block = EBI2 (human) antagonism; P32249; EBI2 beta-arrestin recruitment, luminescence, 7a,25-OHC stimulated; inhibition, % at 5 µM; 360,000 compounds, 0.81% hits; AID 651636; in the data active = inhibition above about 38%;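 also: enzyme fragment complementation signal reports receptor beta-arrestin coupling in cells; 0% = agonist plus DMSO wells and 100% = wells without agonist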
# CCR6 antag = antagonists of human CCR6 receptor | inhibition, % at 20 µM | P51684 | 340,000 compounds, 0.49% hits | CHO-K1 CCR6 PathHunter beta-arrestin, luminescence, CCL20-stimulated | AID 493098;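 active = compounds whose inhibition of the agonist-driven luminescence signal at 20 µM reaches about 50%, limit read from the data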;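 also: cells stimulated with CCL20 at 14 nM final; plate controls were DMSO with CCL20 for no effect and DMSO without agonist for full effect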
# Target sequence (P51684 whole entry, looked up): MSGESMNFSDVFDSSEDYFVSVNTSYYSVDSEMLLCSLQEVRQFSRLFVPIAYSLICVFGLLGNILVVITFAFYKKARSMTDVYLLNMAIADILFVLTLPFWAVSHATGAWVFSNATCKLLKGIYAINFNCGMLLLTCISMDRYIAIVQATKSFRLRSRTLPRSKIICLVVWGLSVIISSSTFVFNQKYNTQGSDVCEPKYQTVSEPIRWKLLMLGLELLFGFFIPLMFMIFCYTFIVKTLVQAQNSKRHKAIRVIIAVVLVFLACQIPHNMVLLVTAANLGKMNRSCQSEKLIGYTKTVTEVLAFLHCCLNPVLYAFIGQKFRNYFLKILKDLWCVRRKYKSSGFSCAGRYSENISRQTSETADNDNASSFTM
# APJ antagonist = blocks the human apelin receptor APJ | inhibition, % at 20 µM | P35414 | AID 2521 | CHO-K1 APJ beta-arrestin complementation, luminescence | 330,000 compounds, 0.32% hits;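 active = inhibition above about 40% at 20 µM, limit read from the data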;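 also: cells challenged with 10 nM apelin-13 agonist together with compound; plate controls were apelin-13 plus DMSO wells for no effect and DMSO wells lacking apelin-13 for full effect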
# EBI2 conf = confirmation of human EBI2 receptor antagonists. shares compounds with EBI2 block. EBI2 beta-arrestin luminescence, 7a,25-OHC antagonism. inhibition, % at 5 µM. 2,400 compounds, 29% hits. AID 651997;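 active = inhibition of at least 50%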
# EBI2 ag = counter-screen for EBI2 antagonists: EBI2 agonist activity | shares compounds with EBI2 block | 2,400 tested, under 10 active | EBI2-expressing cells, agonist mode, luminescence, 60 min; 0% vehicle, 100% 7α,25-dihydroxycholesterol control | activation, % at 5 µM;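 active = activation of at least 50%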
# bGal cs = counter-screen for EBI2 antagonists: E. coli beta-galactosidase inhibition. AID 652176. 2,400 compounds, 1% hits. shares compounds with EBI2 block. inhibition, % at 5 µM. purified beta-galactosidase, luminescent Galacton Star, 15 min;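 active = replicate-average signal at least 3 plate SD below neutral wells, shown as high inhibition, flagging enzyme-inhibiting false positives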;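 also: 0% = DMSO wells with enzyme and 100% = wells lacking enzyme; higher means stronger loss of beta-gal luminescence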
# * = called active by the depositor; . = no result given. Rows were chosen to be rich in hits. Some 1.9% of all compounds tested hit in one or more screens of this group.
SMILES,APJ ag,H9c2 TAG inh,CXCR6 block,EBI2 block,CCR6 antag,APJ antagonist,EBI2 conf,EBI2 ag,bGal cs
CC(C)(C)OC(=O)N1CCN(c2ccc(CNC(=O)c3ccc(Cl)cc3)cc2)CC1,-3,-25,-2,59*,-1,-8,15,2,4
Cc1ncoc1C(=O)NC1CCCc2c1cnn2-c1ccc(C(C)(C)C)cc1 (centres undefined),9,-27,-2,-10,13,-18,.,.,.
CCOc1ccc(OCC)c(NC(=O)CN(c2ccc(OC)cc2)S(=O)(=O)c2c(C)noc2C)c1,-2,.,4,69*,12,-2,21,0,1
CCSc1nc2c(cnn2-c2ccccc2)c(=O)n1N,2,3,-1,1,9,-3,.,.,.
CCOC(=O)c1cnc2ccc(OC)cc2c1Nc1ccc(N2CCN(C)CC2)cc1,-2,.,-8,41*,17,11,53*,2,0
COc1ccc(OCC(O)CNC(=O)c2ccc(OC)cc2)cc1 (centres undefined),-1,-4,4,21,12,9,.,.,.
COc1ccc(Nc2nc(-c3sc(C)nc3C)cs2)cc1,-5,.,-4,53*,-4,-20,53*,-1,5
CCCN1CCN(CCCNC(=O)Cn2nc(C)n3c(cc4cc(OC)ccc43)c2=O)CC1,-3,.,-3,5,0,6,.,.,.
O=C(NCCc1ccccc1)C1CCC(Cn2c(=O)c3ccccc3n(Cc3cccc(F)c3)c2=O)CC1 (centres undefined),-3,.,9,61*,6,10,29,-2,-9
COc1cc(CN2CCN(C(=O)c3ccc(-c4ccccc4)cc3)CC2)cc(OC)c1OC,-3,7,10,48*,8,-4,32,0,8
O=C(COc1ccc(Cl)cc1Br)N1CCN(c2ncccn2)CC1,13,13,-3,31,22,15,.,.,.
CCCCC1=CC2=CC(=O)C(C)(OC(=O)CC)C(=O)C2=CN1Cc1ccccc1 (centres undefined),17,10,-11,-10,-10,-26,.,.,.
CC1CCN(S(=O)(=O)c2cn(CC(=O)Nc3cccc(C#N)c3)cn2)CC1,-1,.,-8,-6,16,3,.,.,.
N#C/C(=C/c1ccc2c(c1)OCO2)C(=O)NCCc1c[nH]c2ccccc12,0,.,3,51*,13,7,44,1,9
CCOC(=O)CN(C(=O)CSc1nnc(CNc2ccc(F)cc2)o1)c1ccccc1,5,-3,4,43*,10,8,24,2,2
O=C(CN1C(=O)C2CC=CCC2C1=O)Nc1cc(C(F)(F)F)ccc1N1CCCC1 (centres undefined),-3,7,4,46*,13,27,20,0,5
COc1ccc(CCN2C(=O)C(Oc3ccccc3C)C2c2ccc3c(c2)OCO3)cc1 (centres undefined),-2,.,6,55*,17,-21,24,2,3
Cc1cc(=O)c(C(=O)O)c(C)n1-c1ccccc1,.,-5,0,3,7,.,.,.,.
C=CCN1C(=O)/C(=C2/Sc3ccccc3N2C)SC1=Nc1c(C)n[nH]c1C,-5,.,2,20,-18,-22,.,.,.
COc1ccc([C@H]2CC(=O)C=C(c3ccc4ncccc4c3)C2)cc1,-1,-9,7,82*,17,-6,58*,0,8
CN1CCCN(C(=O)CSc2ccccc2)CC1,-3,.,3,2,-5,-8,.,.,.
COc1ccc(NC(=O)C2(C)CCCN2C(=O)C(C)C)cc1OC (centres undefined),.,0,0,-2,.,.,.,.,.
COC(=O)c1ccc(Oc2ccc(S(=O)(=O)N3CCCCC3)cc2N)cc1,-1,.,0,35*,15,5,14,0,5
O=C(CNc1ccc(Br)cc1)c1ccc(O)cc1,-3,.,2,0,39,35,.,.,.
O=C(NCCCN1CCOCC1)NC1CCCCC1,-2,-14,4,-2,8,9,.,.,.
SMILES,APJ ag,H9c2 TAG inh,CXCR6 block,EBI2 block,CCR6 antag,APJ antagonist,EBI2 conf,EBI2 ag,bGal cs
Cc1ccc(S(=O)(=O)NCCC(=O)NNC(=O)COc2ccc(Br)cc2)cc1C,1,-11,2,63*,13,0,25,-1,-15
CC(=O)c1cccc(Nc2ccc(C#N)cc2)c1,.,.,-3,0,.,.,.,.,.
COc1ccc(-c2nc(N)nc(C(F)(F)F)c2-c2ccccc2OC)c(O)c1,2,.,1,8,-6,0,.,.,.
COC(=O)/C=C1\C(=O)N(c2nc3ccccc3s2)C(=S)N1c1ccc(F)cc1,1,.,4,89*,-6,-8,90*,1,1
Cc1cc(Br)ccc1NC(=O)CNC(=O)CN(C)C1CCS(=O)(=O)C1 (centres undefined),-5,-1,1,-14,11,-3,.,.,.
COc1ccc(NC(=O)Cc2ccccc2F)cn1,-3,-24,-1,-8,9,13,.,.,.
COc1cc(C2OC(=O)C3C(c4ccc(OC(C)=O)c(OC)c4)OC(=O)C23)ccc1OC(C)=O (centres undefined),-3,1,6,62*,5,-6,-3,-1,-10
O=C(/C=C/c1ccc(Cl)cc1)N1CCOCC1,-5,1,3,50*,15,8,30,-1,-10
COc1ccc2[nH]c(=O)c(CN(C(C)=O)c3cc(C)ccc3C)cc2c1,.,-3,9,-1,.,.,.,.,.
CCc1nc2ccc(C(=O)Nc3cc(-c4ccccc4)ccc3OC)cn2c1N(C)Cc1ccc(OC)cc1,.,37,13,45*,.,.,0,0,-6
COc1cc2c(c(OC)c1OC)-c1ccc(SC)c(=O)cc1C(NC(=O)c1ccccc1)CC2 (centres undefined),.,27,7,-24,1,.,.,.,.
CCc1nc2ccc(C(=O)NCCOc3ccc(OC)cc3)cn2c1N(C)C(=O)COc1ccccc1,.,-5,-3,53*,.,.,35,1,-1
CCOc1ccc(NC(=O)C2CCN(C(=O)C3CC(=O)N(c4ccc(C)cc4)C3)CC2)cc1 (centres undefined),2,.,-2,1,4,-15,.,.,.
